Experimental data reported in ChEMBL document CHEMBL1125643, “N-(5-fluorobenzothiazol-2-yl)-2-guanidinothiazole-4-carboxamide. A novel, systemically active antitumor agent effective against 3LL Lewis lung carcinoma” (J Med Chem, 1991).
Several values for one entry are separate records, joined by “and”; a condition that tells them apart may be missing. Identical values can stand only once.

Experiments:
[1] = Drug related lethality is percent animals in treated groups dying prior to first tumor related death in untreated groups measured in BDF1 mice after po administration at 400 mg/kg dose; format: toxicity, organism-based; design: dose 400 mg/kg, route oral; conditions: BDF1, mus sp., in vivo, read-out: Lethality
How it was run: (§1)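 Female BDF1 mice (18–20 g) were implanted in the tail vein with 6×10^5 3LL cells in 0.20 mL RPMI 1640, seven per group. Drug was dissolved in DMSO (20% final) and diluted with saline to a fine suspension. Mice were dosed orally, 200 μL, from day 2 to day 9 (8 treatments). Lethality is the percentage of treated mice dying before the first tumor-related death among untreated controls.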

[2] = Drug related lethality is percent animals in treated groups dying prior to first tumor related death in untreated groups measured in BDF1 mice after po administration at 25 mg/kg dose; format: toxicity, organism-based; design: dose 25 mg/kg, route oral; conditions: BDF1, mus sp., in vivo, read-out: Lethality; how it was run: as §1
[3] = tested on: Mus sp.; assay: In vivo activity measured against 3LL metastasis in BDF1 mice after ip administration at 6.25 mg/kg dose, dosing on days 2-8 after tumor challenge; format: functional; conditions: route intraperitoneal
How it was run: (§2)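 Female BDF1 mice (18–20 g) given 6×10^5 log-phase 3LL cells iv via tail vein in 0.20 mL RPMI 1640, randomized, 7 per group. Drug freshly dissolved in DMSO (20% of final volume) and diluted with sterile saline to a fine suspension. Dosed 200 μL ip or po, 8 treatments from day 2. Survival monitored daily. %T/C = MST treated/MST control × 100, given as mean (s.e.) over repeat experiments.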

[4] = tested on: Mus sp.; assay: In vivo activity measured against 3LL metastasis in BDF1 mice after po administration at 200 mg/kg dose, dosing on days 2-8 after tumor challenge; format: functional; how it was run: as §2
[5] = Drug related lethality is percent animals in treated groups dying prior to first tumor related death in untreated groups measured in BDF1 mice after po administration at 12.5 mg/kg dose; format: toxicity, organism-based; design: dose 12.5 mg/kg, route oral; conditions: BDF1, mus sp., in vivo, read-out: Lethality; how it was run: as §1
[6] = Drug related lethality is percent animals in treated groups dying prior to first tumor related death in untreated groups measured in BDF1 mice after ip administration at 6.25 mg/kg dose; format: toxicity, organism-based; design: dose 6.25 mg/kg, route intraperitoneal; conditions: BDF1, mus sp., in vivo, read-out: Lethality
How it was run: (§3)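 Female BDF1 mice (18–20 g) were implanted in the lateral tail vein with 6×10^5 log-phase 3LL cells in 0.20 mL RPMI 1640 and then randomized, seven per group. Drug was dissolved in DMSO (20% of final volume) and diluted with sterile saline to a fine suspension. Mice received 200 μL ip daily from day 2 to day 9 (8 treatments) and were monitored daily. Lethality counted deaths before the first tumor-related control death.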

[7] = tested on: Mus sp.; assay: In vivo activity measured against 3LL metastasis in BDF1 mice after ip administration at 100 mg/kg dose, dosing on days 2-8 after tumor challenge; format: functional; conditions: route intraperitoneal; how it was run: as §2
[8] = Drug related lethality is percent animals in treated groups dying prior to first tumor related death in untreated groups measured in BDF1 mice after ip administration at 25 mg/kg dose; format: toxicity, organism-based; design: dose 25 mg/kg, route intraperitoneal; conditions: BDF1, mus sp., in vivo, read-out: Lethality; how it was run: as §3
[9] = Drug related lethality is percent animals in treated groups dying prior to first tumor related death in untreated groups measured in BDF1 mice after ip administration at 12.5 mg/kg dose; format: toxicity, organism-based; design: dose 12.5 mg/kg, route intraperitoneal; conditions: BDF1, mus sp., in vivo, read-out: Lethality; how it was run: as §3
[10] = tested on: Mus sp.; assay: In vivo activity was measured against 3LL metastasis in BDF1 mice after po administration at 100 mg/kg dose, dosing on days 2-8 after tumor challenge; format: functional; how it was run: as §2
[11] = Drug related lethality is percent animals in treated groups dying prior to first tumor related death in untreated groups measured in BDF1 mice after ip administration at 50 mg/kg dose; format: toxicity, organism-based; design: dose 50 mg/kg, route intraperitoneal; conditions: BDF1, mus sp., in vivo, read-out: Lethality; how it was run: as §3
[12] = Drug related lethality is percent animals in treated groups dying prior to first tumor related death in untreated groups measured in BDF1 mice after po administration at 50 mg/kg dose; format: toxicity, organism-based; design: dose 50 mg/kg, route oral; conditions: BDF1, mus sp., in vivo, read-out: Lethality; how it was run: as §1
[13] = Drug related lethality is percent animals in treated groups dying prior to first tumor related death in untreated groups measured in BDF1 mice after ip administration at 400 mg/kg dose; format: toxicity, organism-based; design: dose 400 mg/kg, route intraperitoneal; conditions: BDF1, mus sp., in vivo, read-out: Lethality; how it was run: as §3
[14] = Drug related lethality is percent animals in treated groups dying prior to first tumor related death in untreated groups measured in BDF1 mice after ip administration at 100 mg/kg dose; format: toxicity, organism-based; design: dose 100 mg/kg, route intraperitoneal; conditions: BDF1, mus sp., in vivo, read-out: Lethality; how it was run: as §3
[15] = tested on: Mus sp.; assay: In vivo activity measured against 3LL metastasis in BDF1 mice after ip administration at 50 mg/kg dose, dosing on days 2-8 after tumor challenge; format: functional; conditions: route intraperitoneal; how it was run: as §2
[16] = tested on: Mus sp.; assay: In vivo activity measured against 3LL metastasis in BDF1 mice after ip administration at 200 mg/kg dose, dosing on days 2-8 after tumor challenge; format: functional; conditions: route intraperitoneal; how it was run: as §2
[17] = Drug related lethality is percent animals in treated groups dying prior to first tumor related death in untreated groups measured in BDF1 mice after po administration at 200 mg/kg dose; format: toxicity, organism-based; design: dose 200 mg/kg, route oral; conditions: BDF1, mus sp., in vivo, read-out: Lethality; how it was run: as §1
[18] = tested on: Mus sp.; assay: In vivo activity measured against 3LL metastasis in BDF1 mice after po administration at 25 mg/kg dose, dosing on days 2-8 after tumor challenge; format: functional; how it was run: as §2
[19] = Drug related lethality is percent animals in treated groups dying prior to first tumor related death in untreated groups measured in BDF1 mice after po administration at 100 mg/kg dose; format: toxicity, organism-based; design: dose 100 mg/kg, route oral; conditions: BDF1, mus sp., in vivo, read-out: Lethality; how it was run: as §1
[20] = tested on: Mus sp.; assay: In vivo activity measured against 3LL metastasis in BDF1 mice after ip administration at 25 mg/kg dose, dosing on days 2-8 after tumor challenge; format: functional; conditions: route intraperitoneal; how it was run: as §2
[21] = tested on: Mus sp.; assay: In vivo activity measured against 3LL metastasis in BDF1 mice after ip administration at 12.5 mg/kg dose, dosing on days 2-8 after tumor challenge; format: functional; conditions: route intraperitoneal; how it was run: as §2
[22] = Drug related lethality is percent animals in treated groups dying prior to first tumor related death in untreated groups measured in BDF1 mice after ip administration at 200 mg/kg dose; format: toxicity, organism-based; design: dose 200 mg/kg, route intraperitoneal; conditions: BDF1, mus sp., in vivo, read-out: Lethality; how it was run: as §3
[23] = tested on: Mus sp.; assay: In vivo activity measured against 3LL metastasis in BDF1 mice after po administration at 50 mg/kg dose, dosing on days 2-8 after tumor challenge; format: functional; how it was run: as §2
[24] = tested on: Mus sp.; assay: In vivo activity measured against 3LL metastasis in BDF1 mice after ip administration at 8 mg/kg dose, dosing on days 3,7,11 after tumor challenge; format: functional; conditions: route intraperitoneal
[25] = tested on: Mus sp.; assay: In vivo activity measured against 3LL metastasis in BDF1 mice after ip administration at 32 mg/kg dose, dosing on days 3,7,11 after tumor challenge; format: functional; conditions: route intraperitoneal
[26] = Drug related lethality is percent animals in treated groups dying prior to first tumor related death in untreated groups measured in BDF1 mice after ip administration at 32 mg/kg dose days 3,7,11 after tumor challenge; format: toxicity, organism-based; design: dose 32 mg/kg, route intraperitoneal; conditions: BDF1, mus sp., in vivo, read-out: Lethality
[27] = Drug related lethality is percent animals in treated groups dying prior to first tumor related death in untreated groups measured in BDF1 mice after ip administration at 16 mg/kg dose days 3,7,11 after tumor challenge; format: toxicity, organism-based; design: dose 16 mg/kg, route intraperitoneal; conditions: BDF1, mus sp., in vivo, read-out: Lethality
[28] = Drug related lethality is percent animals in treated groups dying prior to first tumor related death in untreated groups measured in BDF1 mice after ip administration at 8 mg/kg dose days 3,7,11 after tumor challenge; format: toxicity, organism-based; design: dose 8 mg/kg, route intraperitoneal; conditions: BDF1, mus sp., in vivo, read-out: Lethality
[29] = tested on: Mus sp.; assay: In vivo activity measured against 3LL metastasis in BDF1 mice after ip administration at 16 mg/kg dose, dosing on days 3,7,11 after tumor challenge; format: functional; conditions: route intraperitoneal
[30] = tested on: Mus sp.; assay: In vivo activity measured against 3LL metastasis in BDF1 mice after ip administration at 100 mg/kg dose, dosing on days 3-6 after tumor challenge; format: functional; conditions: route intraperitoneal
[31] = Drug related lethality is percent animals in treated groups dying prior to first tumor related death in untreated groups measured in BDF1 mice after ip administration at 50 mg/kg dose 2-4 days after tumor challenge; format: toxicity, organism-based; design: dose 50 mg/kg, route intraperitoneal; conditions: BDF1, mus sp., in vivo, read-out: Lethality
[32] = tested on: Mus sp.; assay: In vivo activity measured against 3LL metastasis in BDF1 mice after ip administration at 100 mg/kg dose, dosing on days 2-4 after tumor challenge; format: functional; conditions: route intraperitoneal
[33] = Drug related lethality is percent animals in treated groups dying prior to first tumor related death in untreated groups measured in BDF1 mice after ip administration at 100 mg/kg dose 3-6 days after tumor challenge; format: toxicity, organism-based; design: dose 100 mg/kg, route intraperitoneal; conditions: BDF1, mus sp., in vivo, read-out: Lethality
[34] = Drug related lethality is percent animals in treated groups dying prior to first tumor related death in untreated groups measured in BDF1 mice after ip administration at 25 mg/kg dose 2-4 days after tumor challenge; format: toxicity, organism-based; design: dose 25 mg/kg, route intraperitoneal; conditions: BDF1, mus sp., in vivo, read-out: Lethality
[35] = Drug related lethality is percent animals in treated groups dying prior to first tumor related death in untreated groups measured in BDF1 mice after ip administration at 200 mg/kg dose 2-4 days after tumor challenge; format: toxicity, organism-based; design: dose 200 mg/kg, route intraperitoneal; conditions: BDF1, mus sp., in vivo, read-out: Lethality
[36] = Drug related lethality is percent animals in treated groups dying prior to first tumor related death in untreated groups measured in BDF1 mice after ip administration at 100 mg/kg dose 2-4 days after tumor challenge; format: toxicity, organism-based; design: dose 100 mg/kg, route intraperitoneal; conditions: BDF1, mus sp., in vivo, read-out: Lethality
[37] = tested on: Mus sp.; assay: In vivo activity measured against 3LL metastasis in BDF1 mice after ip administration at 200 mg/kg dose, dosing on days 2-4 after tumor challenge; format: functional; conditions: route intraperitoneal
[38] = tested on: Mus sp.; assay: In vivo activity measured against 3LL metastasis in BDF1 mice after ip administration at 50 mg/kg dose, dosing on days 2-4 after tumor challenge; format: functional; conditions: route intraperitoneal
[39] = tested on: Mus sp.; assay: In vivo activity measured against 3LL metastasis in BDF1 mice after ip administration at 25 mg/kg dose, dosing on days 2-4 after tumor challenge; format: functional; conditions: route intraperitoneal
[40] = tested on: Mus sp.; assay: In vivo activity measured against 3LL metastasis in BDF1 mice after ip administration at 50 mg/kg dose, dosing on days 3-6 after tumor challenge; format: functional; conditions: route intraperitoneal
[41] = tested on: Mus sp.; assay: In vivo activity measured against 3LL metastasis in BDF1 mice after ip administration at 5 mg/kg dose, dosing on days 3 after tumor challenge; format: functional, organism-based; design: dose 5 mg/kg
[42] = tested on: Mus sp.; assay: In vivo activity measured against 3LL metastasis in BDF1 mice after ip administration at 10 mg/kg dose, dosing on days 3 after tumor challenge; format: functional, organism-based; design: dose 10 mg/kg

N=C(N)Nc1nc(C(=O)Nc2nc3cc(F)ccc3s2)cs1
mortality [1]: 45.7%
mortality [2]: 1.78%
T/C [3]: 112.7%
T/C [4]: 119% and 150.3%
mortality [5]: 0%
mortality [6]: 0%
T/C [7]: 160.7%
mortality [8]: 0%
mortality [9]: 0%
T/C [10]: 157.7%
mortality [11]: 0.43%
mortality [12]: 2%
mortality [13]: 42.9%
mortality [14]: 0%
T/C [15]: 153%
T/C [16]: 179.7%
mortality [17]: 22.7%
T/C [18]: 127%
mortality [19]: 5.7%
T/C [20]: 153.8%
T/C [21]: 149.3%
mortality [22]: 14.3%
T/C [23]: 140.4%

COc1cc([C@@H]2c3cc4c(cc3[C@@H](O[C@@H]3O[C@@H]5CO[C@@H](C)O[C@H]5[C@H](O)[C@H]3O)[C@H]3COC(=O)[C@H]23)OCO4)cc(OC)c1O [ETOPOSIDE]
T/C [24]: 118%
T/C [25]: 130%
mortality [26]: 7%
mortality [27]: 0%
mortality [28]: 0%
T/C [29]: 128%

O=c1[nH]cc(F)c(=O)[nH]1 [FLUOROURACIL]
T/C [30]: 125%
mortality [31]: 0%
T/C [32]: 127%
mortality [33]: 14%
mortality [34]: 0%
mortality [35]: 28%
mortality [36]: 0%
T/C [37]: 141%
T/C [38]: 118%
T/C [39]: 114%
T/C [40]: 109%

CISPLATIN
T/C [41]: 112%
T/C [42]: 116%
